For eight compounds, IC50 and CC50 results are on record in ChEMBL document CHEMBL3112419, “Hydroxy fatty acids for the delivery of dideoxynucleosides as anti-HIV agents” (Bioorg Med Chem Lett, 2014).

pIC50: −log10 of the molar value.

For orientation: pIC50 means −log10 of the IC50, conventionally taken in molar units. The term CC50 denotes the concentration at which the toxic effect on the cells reaches its halfway point. A high value points to better tolerance by the cells.

One data set concerns Human immunodeficiency virus 2. The experiment in a line: Antiviral activity against HIV-2 ROD infected in thymidine kinase-deficient human CEM cells. The settings on record: Human immunodeficiency virus 2, ISOLATE ROD, CCRF-CEM. The format is functional, organism-based. In outline:
(§1)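 HIV-2 strain ROD was tested in wild-type CEM (CEM/0) cells and in thymidine kinase-deficient CEM (CEM/TK⁻) cells. Conjugates were tested as diastereomeric mixtures, and parent nucleosides were included as references.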
In turn, `Nc1ncnc2c1ncn2[C@H]1C=C[C@@H](CO)O1` showed a pIC50 of at most 4.09.

`CCCCCCCCCCCCCCCCC(OP(=O)(O)OC[C@@H]1C=C[C@H](n2cc(C)c(=O)[nH]c2=O)O1)C(=O)O` (some centres not stated) gave a pIC50 of under 4.40.

Consider `CCCCCCCCCCCCCCCC(CC(=O)O)OP(=O)(O)OC[C@@H]1C=C[C@H](n2cc(C)c(=O)[nH]c2=O)O1` (some centres not stated), for which the negative-log IC50 (pIC50) was under 4.40.

Turning to `CCCCCCCCCCCCCCCCC(OP(=O)(O)OC[C@@H]1C=C[C@H](n2cnc3c(N)ncnc32)O1)C(=O)O` (some centres not stated), the negative-log IC50 (pIC50) was under 4.41.

For the compound `CCCCCCCCCCCCCCCCC(OP(=O)(O)OC[C@@H]1CC[C@H](n2ccc(N)nc2=O)O1)C(=O)O` (some centres not stated), the pIC50 was under 4.39.

Compound `Cc1cn([C@H]2C=C[C@@H](CO)O2)c(=O)[nH]c1=O` [STAVUDINE] gave a pIC50 of at most 3.92.

`Nc1ccn([C@H]2CC[C@@H](CO)O2)c(=O)n1` [ZALCITABINE] had a pIC50 of 5.72.

Compound `Cc1cn([C@H]2C[C@H](N=[N+]=[N-])[C@@H](CO)O2)c(=O)[nH]c1=O` [ZIDOVUDINE] had a pIC50 of under 4.83.

System in the next data set: not listed separately
Put plainly: Cytotoxicity against human CEM/0 cells. The format is cell-based, CCRF-CEM.
Settings: not given
Regarding `Nc1ncnc2c1ncn2[C@H]1C=C[C@@H](CO)O1`, half-maximal cytotoxicity (CC50) was put at 360 µM.

In the case of `CCCCCCCCCCCCCCCCC(OP(=O)(O)OC[C@@H]1C=C[C@H](n2cc(C)c(=O)[nH]c2=O)O1)C(=O)O` (some centres not stated), the CC50 is 92.6 µM.

For `CCCCCCCCCCCCCCCC(CC(=O)O)OP(=O)(O)OC[C@@H]1C=C[C@H](n2cc(C)c(=O)[nH]c2=O)O1` (some centres not stated), the CC50 is over 198 µM.

Turning to `CCCCCCCCCCCCCCCCC(OP(=O)(O)OC[C@@H]1C=C[C@H](n2cnc3c(N)ncnc32)O1)C(=O)O` (some centres not stated), the CC50 is 81.3 µM.

The compound `CCCCCCCCCCCCCCCCC(OP(=O)(O)OC[C@@H]1CC[C@H](n2ccc(N)nc2=O)O1)C(=O)O` (some centres not stated) registered a CC50 of 91.1 µM.

`Cc1cn([C@H]2C=C[C@@H](CO)O2)c(=O)[nH]c1=O` [STAVUDINE] came in with a half-maximal cytotoxic concentration (CC50) of over 268 µM.

With `Nc1ccn([C@H]2CC[C@@H](CO)O2)c(=O)n1` [ZALCITABINE], the CC50 came to 179 µM.

With `Cc1cn([C@H]2C[C@H](N=[N+]=[N-])[C@@H](CO)O2)c(=O)[nH]c1=O` [ZIDOVUDINE], the CC50 is over 468 µM.

The next data set has as its system Human immunodeficiency virus 2. The experiment in a line: Antiviral activity against HIV-2 ROD infected in human CEM/0 cells. The format is functional, organism-based. The settings on record: Human immunodeficiency virus 2, ISOLATE ROD, CCRF-CEM. In outline: as §1
The compound `Nc1ncnc2c1ncn2[C@H]1C=C[C@@H](CO)O1` showed a pIC50 of at most 4.44.

`CCCCCCCCCCCCCCCCC(OP(=O)(O)OC[C@@H]1C=C[C@H](n2cc(C)c(=O)[nH]c2=O)O1)C(=O)O` (some centres not stated) showed a pIC50 of under 4.40.

The compound `CCCCCCCCCCCCCCCC(CC(=O)O)OP(=O)(O)OC[C@@H]1C=C[C@H](n2cc(C)c(=O)[nH]c2=O)O1` (some centres not stated) showed a pIC50 of under 3.70.

Turning to `CCCCCCCCCCCCCCCCC(OP(=O)(O)OC[C@@H]1C=C[C@H](n2cnc3c(N)ncnc32)O1)C(=O)O` (some centres not stated), the pIC50 was 4.60.

Compound `CCCCCCCCCCCCCCCCC(OP(=O)(O)OC[C@@H]1CC[C@H](n2ccc(N)nc2=O)O1)C(=O)O` (some centres not stated) had a pIC50 of 5.12.

Consider `Cc1cn([C@H]2C=C[C@@H](CO)O2)c(=O)[nH]c1=O` [STAVUDINE], for which the pIC50 was 5.06.

For `Nc1ccn([C@H]2CC[C@@H](CO)O2)c(=O)n1` [ZALCITABINE], the pIC50 is 6.30.

For `Cc1cn([C@H]2C[C@H](N=[N+]=[N-])[C@@H](CO)O2)c(=O)[nH]c1=O` [ZIDOVUDINE], the pIC50 is 7.40.

System in a further data set: not listed separately
The experiment in a line: Cytotoxicity against human MT4 cells. It is filed as cell-based.
Settings: not given
A digest of the protocol: (§2)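 MT-4 cell cultures infected with wild-type HIV-1 or HIV-2, with cytotoxicity assessed in parallel in the same cells. Lipid-nucleotide conjugates were purified as Na⁺ salts and tested as diastereomeric mixtures. Parent dideoxynucleosides were run alongside as references.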
`Nc1ncnc2c1ncn2[C@H]1C=C[C@@H](CO)O1` returned a CC50 of 278 µM.

Compound `CCCCCCCCCCCCCCCCC(OP(=O)(O)OC[C@@H]1C=C[C@H](n2cc(C)c(=O)[nH]c2=O)O1)C(=O)O` (some centres not stated) gave a CC50 of 64.7 µM.

As to `CCCCCCCCCCCCCCCC(CC(=O)O)OP(=O)(O)OC[C@@H]1C=C[C@H](n2cc(C)c(=O)[nH]c2=O)O1` (some centres not stated), the half-maximal cytotoxic concentration (CC50) is over 198 µM.

For the compound `CCCCCCCCCCCCCCCCC(OP(=O)(O)OC[C@@H]1C=C[C@H](n2cnc3c(N)ncnc32)O1)C(=O)O` (some centres not stated), the CC50 came to 97.8 µM.

In the case of `CCCCCCCCCCCCCCCCC(OP(=O)(O)OC[C@@H]1CC[C@H](n2ccc(N)nc2=O)O1)C(=O)O` (some centres not stated), the midpoint of cytotoxicity, the CC50, lay at 94.1 µM.

`Cc1cn([C@H]2C=C[C@@H](CO)O2)c(=O)[nH]c1=O` [STAVUDINE] showed a CC50 of 327 µM.

Consider `Nc1ccn([C@H]2CC[C@@H](CO)O2)c(=O)n1` [ZALCITABINE], for which the CC50 came out at 325 µM.

The compound `Cc1cn([C@H]2C[C@H](N=[N+]=[N-])[C@@H](CO)O2)c(=O)[nH]c1=O` [ZIDOVUDINE] gave a CC50 of over 93.5 µM.

Another data set deals with Human immunodeficiency virus 2. Put plainly: Antiviral activity against HIV-2 ROD infected in human MT4 cells. It is filed as functional, organism-based. The settings on record: Human immunodeficiency virus 2, ISOLATE ROD. A digest of the protocol:
as §2
`Nc1ncnc2c1ncn2[C@H]1C=C[C@@H](CO)O1` showed a negative-log IC50 (pIC50) of under 3.56.

Compound `CCCCCCCCCCCCCCCCC(OP(=O)(O)OC[C@@H]1C=C[C@H](n2cc(C)c(=O)[nH]c2=O)O1)C(=O)O` (some centres not stated) gave a pIC50 of 6.40.

For `CCCCCCCCCCCCCCCC(CC(=O)O)OP(=O)(O)OC[C@@H]1C=C[C@H](n2cc(C)c(=O)[nH]c2=O)O1` (some centres not stated), the pIC50 is 4.79.

For the compound `CCCCCCCCCCCCCCCCC(OP(=O)(O)OC[C@@H]1C=C[C@H](n2cnc3c(N)ncnc32)O1)C(=O)O` (some centres not stated), the pIC50 was 6.96.

In turn, `CCCCCCCCCCCCCCCCC(OP(=O)(O)OC[C@@H]1CC[C@H](n2ccc(N)nc2=O)O1)C(=O)O` (some centres not stated) had a pIC50 of 5.24.

For `Cc1cn([C@H]2C=C[C@@H](CO)O2)c(=O)[nH]c1=O` [STAVUDINE], the pIC50 was 6.40.

`Nc1ccn([C@H]2CC[C@@H](CO)O2)c(=O)n1` [ZALCITABINE]: the pIC50 was 5.72.

Take `Cc1cn([C@H]2C[C@H](N=[N+]=[N-])[C@@H](CO)O2)c(=O)[nH]c1=O` [ZIDOVUDINE]: the pIC50 was 8.15.

The test system of another data set is Human immunodeficiency virus 1. The experiment in a line: Antiviral activity against HIV-1 3B infected in human MT4 cells. It is filed as functional, organism-based. Particulars: Human immunodeficiency virus 1, 3B. In outline:
as §2
The compound `Nc1ncnc2c1ncn2[C@H]1C=C[C@@H](CO)O1` gave a pIC50 of under 3.56.

In the case of `CCCCCCCCCCCCCCCCC(OP(=O)(O)OC[C@@H]1C=C[C@H](n2cc(C)c(=O)[nH]c2=O)O1)C(=O)O` (some centres not stated), the pIC50 was 6.40.

With `CCCCCCCCCCCCCCCC(CC(=O)O)OP(=O)(O)OC[C@@H]1C=C[C@H](n2cc(C)c(=O)[nH]c2=O)O1` (some centres not stated), the pIC50 was 4.96.

Compound `CCCCCCCCCCCCCCCCC(OP(=O)(O)OC[C@@H]1C=C[C@H](n2cnc3c(N)ncnc32)O1)C(=O)O` (some centres not stated) had a pIC50 of 6.72.

Turning to `CCCCCCCCCCCCCCCCC(OP(=O)(O)OC[C@@H]1CC[C@H](n2ccc(N)nc2=O)O1)C(=O)O` (some centres not stated), the pIC50 was 5.01.

Turning to `Cc1cn([C@H]2C=C[C@@H](CO)O2)c(=O)[nH]c1=O` [STAVUDINE], the pIC50 was 6.59.

In turn, `Nc1ccn([C@H]2CC[C@@H](CO)O2)c(=O)n1` [ZALCITABINE] had a pIC50 of 6.00.
